# Test results as given in ChEMBL document CHEMBL4017497, “Structure-Affinity Relationships and Structure-Kinetics Relationships of Pyrido[2,1-f]purine-2,4-dione Derivatives as Human Adenosine A3 Receptor Antagonists” (J Med Chem, 2017).
# How the values were obtained:
# Adenosine receptor A3 [1] = biological target: T1, Adenosine receptor A3 (Homo sapiens, UniProt P0DMS8); experiment: (§1) Displacement of [3H]PSB-11 from human adenosine A3 receptor expressed on CHO cell membranes after 2 hrs by scintillation spectrometry
# T1 sequence (P0DMS8 whole entry): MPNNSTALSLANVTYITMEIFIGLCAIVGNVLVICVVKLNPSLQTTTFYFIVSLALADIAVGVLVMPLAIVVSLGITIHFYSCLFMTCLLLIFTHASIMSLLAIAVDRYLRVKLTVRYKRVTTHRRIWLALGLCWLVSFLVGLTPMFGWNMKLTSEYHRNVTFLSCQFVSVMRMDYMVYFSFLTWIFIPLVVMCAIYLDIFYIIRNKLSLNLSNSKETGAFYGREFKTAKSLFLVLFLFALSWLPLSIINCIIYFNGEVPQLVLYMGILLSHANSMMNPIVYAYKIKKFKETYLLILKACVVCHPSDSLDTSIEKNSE
# [2] = biological target: T2, Adenosine receptor A3 (Homo sapiens) (UniProt P0DMS8); experiment: as §1
# T2 sequence (whole entry): T1 sequence (P0DMS8 whole entry)
# [3] = biological target: T2, Adenosine receptor A3 (Homo sapiens); experiment: Displacement of [3H]PSB-11 from human adenosine A3 receptor expressed on CHO cell membranes assessed as dissociation rate constant after 120 mins by scintillation spectrometry
# [4] = biological target: T2, Adenosine receptor A3 (Homo sapiens); experiment: Displacement of [3H]PSB-11 from human adenosine A3 receptor expressed on CHO cell membranes assessed as kinetic rate index at IC50 measured after 240 mins by scintillation spectrometry
# Outline: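 Dual-point competition association at 10 °C. […] Specific binding read at 20 min (t1) and 240 min (t2); KRI derived from these two time points. n = 2 or 3.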
# [5] = biological target: T2, Adenosine receptor A3 (Homo sapiens); experiment: Displacement of [3H]PSB-11 from human adenosine A3 receptor expressed on CHO cell membranes assessed as association rate constant after 120 mins by scintillation spectrometry
# Adenosine receptor A3 [6] = biological target: T1, Adenosine receptor A3; experiment: Antagonist activity at human adenosine A3 receptor expressed in CHO cell membranes assessed as inhibition of 2-Cl-IB-MECA-induced [35S]GTPgammaS binding measured after 30 mins; type: functional; conditions: read-out: pA2 (converted)
# Outline: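 CHOhA3 membranes (15 μg) in 50 mM Tris-HCl, 5 mM MgCl2, 1 mM EDTA, 0.05% BSA, 1 mM DTT, pH 7.4, with 1 μM GDP and 5 μg saponin. […] 2-Cl-IB-MECA 0.1 nM–10 μM with ~0.3 nM [35S]GTPγS, 30 min at 25 °C. Filtration. Schild analysis from EC50 shifts gives pA2 and slope.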
# Adenosine receptor A3 [7] = biological target: T1, Adenosine receptor A3; experiment: Antagonist activity at human adenosine A3 receptor expressed in CHO cell membranes assessed as inhibition of 2-Cl-IB-MECA-induced [35S]GTPgammaS binding preincubated with or without for 60 mins followed by addition of 2-Cl-IB-MECA and [35S]GTPgammaS measured after 30 mins; type: functional; conditions: read-out: pA2 (converted)
smiles,measurement,setting,value
COc1ccn2c(c1)nc1c2c(=O)n(CC2CC2)c(=O)n1Cc1ccc(Cl)cc1,Ki,Adenosine receptor A3 [1],1.2 nM
same,inhibition,[2],Dose-dependent effect
same,K,[3],8.2 ×10⁻⁴ /s
same,Activity index,[4],1.11
same,K,[5],3 ×10⁶ /M/s
COc1ccn2c(c1)nc1c2c(=O)n(CC2CC2)c(=O)n1Cc1ccc(C)cc1,inhibition,[2],Dose-dependent effect
COc1ccn2c(c1)nc1c2c(=O)n(CCCO)c(=O)n1Cc1ccccc1,Ki,Adenosine receptor A3 [1],81 nM
same,inhibition,[2],Dose-dependent effect
same,Activity index,[4],1.04
CCCCCn1c(=O)c2c(nc3cc(OC)ccn32)n(Cc2ccccc2)c1=O,Ki,Adenosine receptor A3 [1],3.5 nM
same,inhibition,[2],Dose-dependent effect
same,K,[3],6 ×10⁻⁴ /s
same,Activity index,[4],1.11
same,K,[5],1.1 ×10⁶ /M/s
COc1ccn2c(c1)nc1c2c(=O)n(CC2CC2)c(=O)n1Cc1ccccc1,Ki,Adenosine receptor A3 [1],1 nM
same,inhibition,[2],Dose-dependent effect
same,K,[3],6 ×10⁻⁵ /s
same,Activity index,[4],2.68
same,K,[5],2.8 ×10⁶ /M/s
COc1ccn2c(c1)nc1c2c(=O)n(CC2CC2)c(=O)n1Cc1ccc(Cl)c(Cl)c1,Ki,Adenosine receptor A3 [1],5.3 nM
same,inhibition,[2],Dose-dependent effect
same,K,[3],5.3 ×10⁻⁵ /s
same,Activity index,[4],3.12
same,K,[5],1 ×10⁵ /M/s
COc1ccn2c(c1)nc1c2c(=O)n(CC2CC2)c(=O)n1Cc1ccc(Br)cc1,Ki,Adenosine receptor A3 [1],1.2 nM
same,inhibition,[2],Dose-dependent effect
same,Activity index,[4],1.19
C=CCCn1c(=O)c2c(nc3cc(OC)ccn32)n(Cc2ccccc2)c1=O,Ki,Adenosine receptor A3 [1],1.4 nM
same,inhibition,[2],Dose-dependent effect
same,Activity index,[4],1.23
CCn1c(=O)c2c(nc3cc(OC)ccn32)n(Cc2ccccc2)c1=O,Ki,Adenosine receptor A3 [1],10.7 nM
same,inhibition,[2],Dose-dependent effect
same,Activity index,[4],0.8
COc1ccn2c(c1)nc1c2c(=O)n(CC2CCC2)c(=O)n1Cc1ccccc1,Ki,Adenosine receptor A3 [1],2.7 nM
same,inhibition,[2],Dose-dependent effect
same,Activity index,[4],1.48
CCCCn1c(=O)c2c(nc3cc(OC)ccn32)n(Cc2ccccc2)c1=O,Ki,Adenosine receptor A3 [1],1.5 nM
same,inhibition,[2],Dose-dependent effect
same,Activity index,[4],1.29
CCc1ccc(Cn2c(=O)n(CC3CC3)c(=O)c3c2nc2cc(OC)ccn23)cc1,Ki,Adenosine receptor A3 [1],0.71 nM
same,inhibition,[2],Dose-dependent effect
same,Activity index,[4],0.81
C#CCn1c(=O)c2c(nc3cc(OC)ccn32)n(Cc2ccccc2)c1=O,Ki,Adenosine receptor A3 [1],4.3 nM
same,inhibition,[2],Dose-dependent effect
same,Activity index,[4],1.2
COc1ccn2c(c1)nc1c2c(=O)n(CC2CC2)c(=O)n1Cc1cccc(Cl)c1,Ki,Adenosine receptor A3 [1],4.9 nM
same,inhibition,[2],Dose-dependent effect
same,K,[3],4.7 ×10⁻⁴ /s
same,Activity index,[4],0.89
same,K,[5],8.2 ×10⁵ /M/s
COc1ccn2c(c1)nc1c2c(=O)n(CCC(C)C)c(=O)n1Cc1ccccc1,Ki,Adenosine receptor A3 [1],3.5 nM
same,inhibition,[2],Dose-dependent effect
same,Activity index,[4],1.39
COc1ccc(Cn2c(=O)n(CC3CC3)c(=O)c3c2nc2cc(OC)ccn23)cc1,Ki,Adenosine receptor A3 [1],1.4 nM
same,inhibition,[2],Dose-dependent effect
same,K,[3],7.8 ×10⁻⁵ /s
same,Activity index,[4],1.39
same,K,[5],4.8 ×10⁵ /M/s
COc1ccn2c(c1)nc1c2c(=O)n(CC2CC2)c(=O)n1CCc1ccccc1,Ki,Adenosine receptor A3 [1],7.7 nM
same,inhibition,[2],Dose-dependent effect
same,Activity index,[4],1.09
COc1ccn2c(c1)nc1c2c(=O)[nH]c(=O)n1Cc1ccccc1,Ki,Adenosine receptor A3 [1],108 nM
same,inhibition,[2],Dose-dependent effect
same,Kb,Adenosine receptor A3 [6],63.1 nM
same,K,[3],1.4 ×10⁻² /s
same,Kb,Adenosine receptor A3 [7],158 nM
same,Activity index,[4],0.38
same,K,[5],5.3 ×10⁵ /M/s
COCCn1c(=O)c2c(nc3cc(OC)ccn32)n(Cc2ccccc2)c1=O,Ki,Adenosine receptor A3 [1],23 nM
same,inhibition,[2],Dose-dependent effect
same,K,[3],6.3 ×10⁻⁴ /s
same,Activity index,[4],0.7
same,K,[5],4.3 ×10⁵ /M/s
COc1ccn2c(c1)nc1c2c(=O)n(CCC(C)(C)C)c(=O)n1Cc1ccccc1,Ki,Adenosine receptor A3 [1],8 nM
same,inhibition,[2],Dose-dependent effect
same,Activity index,[4],0.95
COc1ccn2c(c1)nc1c2c(=O)n(CC(C)C)c(=O)n1Cc1ccccc1,Ki,Adenosine receptor A3 [1],1.2 nM
same,inhibition,[2],Dose-dependent effect
same,K,[3],2 ×10⁻⁴ /s
same,Activity index,[4],1.64
same,K,[5],7.8 ×10⁵ /M/s
COc1ccn2c(c1)nc1c2c(=O)n(C)c(=O)n1Cc1ccccc1,Ki,Adenosine receptor A3 [1],20.8 nM
same,inhibition,[2],Dose-dependent effect
same,Activity index,[4],0.54
CCCCCCn1c(=O)c2c(nc3cc(OC)ccn32)n(Cc2ccccc2)c1=O,Ki,Adenosine receptor A3 [1],2.8 nM
same,inhibition,[2],Dose-dependent effect
same,K,[3],8.2 ×10⁻⁵ /s
same,Activity index,[4],2.18
same,K,[5],2.3 ×10⁵ /M/s
COc1ccn2c(c1)nc1c2c(=O)n(C[Si](C)(C)C)c(=O)n1Cc1ccccc1,Ki,Adenosine receptor A3 [1],2.7 nM
same,inhibition,[2],Dose-dependent effect
same,Activity index,[4],1.36
COc1ccn2c(c1)nc1c2c(=O)n(CC2CC2)c(=O)n1Cc1cccc(C)c1,Ki,Adenosine receptor A3 [1],1.5 nM
same,inhibition,[2],Dose-dependent effect
same,Activity index,[4],1.18
CCCn1c(=O)c2c(nc3cc(OC)ccn32)n(Cc2ccccc2)c1=O,Ki,Adenosine receptor A3 [1],3.2 nM
same,inhibition,[2],Dose-dependent effect
same,K,[3],3.2 ×10⁻⁴ /s
same,Activity index,[4],0.99
same,K,[5],8.5 ×10⁵ /M/s
CCCCCCCn1c(=O)c2c(nc3cc(OC)ccn32)n(Cc2ccccc2)c1=O,Ki,Adenosine receptor A3 [1],6.8 nM
same,inhibition,[2],Dose-dependent effect
same,K,[3],6.2 ×10⁻⁵ /s
same,Activity index,[4],4.06
same,K,[5],4.2 ×10⁵ /M/s
COc1ccn2c(c1)nc1c2c(=O)n(CC(C)(C)C)c(=O)n1Cc1ccccc1,Ki,Adenosine receptor A3 [1],3.5 nM
same,inhibition,[2],Dose-dependent effect
same,K,[3],1.1 ×10⁻⁴ /s
same,Activity index,[4],1.73
same,K,[5],5.5 ×10⁵ /M/s
C=CCn1c(=O)c2c(nc3cc(OC)ccn32)n(Cc2ccccc2)c1=O,Ki,Adenosine receptor A3 [1],5.9 nM
same,inhibition,[2],Dose-dependent effect
same,Activity index,[4],0.72
COc1cccc(Cn2c(=O)n(CC3CC3)c(=O)c3c2nc2cc(OC)ccn23)c1,Ki,Adenosine receptor A3 [1],0.38 nM
same,inhibition,[2],Dose-dependent effect
same,Kb,Adenosine receptor A3 [6],1.26 nM
same,K,[3],4.7 ×10⁻⁵ /s
same,Activity index,[4],2.24
same,K,[5],4.8 ×10⁵ /M/s
